How the values were obtained:
[1] = system: integrin αvβ3/αvβ5 in xenografted U87MG glioma tissues; parameters: species or system human; details: xenografted U87MG glioma slices, 1 h incubation, tested at 0.1-100 μM
Summary of the method: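 U87MG xenografts were snap-frozen in OCT and cut into 5 μm slices. Slices were fixed in ice-cold acetone for 10 min and air-dried for 20 min, then incubated for 1 h with test compound at 0.1, 1.0, 10, 20, 50 or 100 μM. After three PBS washes and DAPI mounting, images were taken at 200× with equal exposure. Fluorescent area was given as % of total area against concentration.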

[2] = system: integrin αvβ3/αvβ5 in human carcinoma tissues; test: Tumor tissue staining kinetics, time dependence, human carcinoma tissues; details: 50 μM, 5-90 min
[3] = system: integrin αvβ3/αvβ5 in human carcinoma tissues; test: Tumor tissue staining, concentration dependence, human carcinoma tissues
Summary of the method: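 Human colon, squamous cell lung and gastric carcinoma slices (5 μm) were deparaffinized in xylene and rehydrated through graded alcohols. They were stained for 1 h with test compound at […], PBS-washed three times and mounted with DAPI medium. Images at 200× with equal exposure and equal brightness/contrast adjustment. Positive staining area was expressed as % of total area and plotted against concentration.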

[4] = system: integrin αvβ3/αvβ5 in xenografted U87MG glioma tissues; parameters: species or system human; details: peptide 100 μM, antibody 2.5 μg/mL, 5-120 min
Summary of the method: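 Frozen 5 μm slices of U87MG xenograft were fixed in ice-cold acetone for 10 min and air-dried at RT. They were incubated with 100 μM test compound at RT for 5, 15, 30, 60, 90 or 120 min, PBS-washed three times and mounted with DAPI medium. The antibody arm used 10% goat serum (30 min, 37 °C), then rabbit anti-integrin β3 (2.5 μg/mL) for the same times, then Cy3 goat anti-rabbit (1:100, 1 h). Images at 200× with equal exposure; positive area as % of total plotted against time.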

[5] = system: integrin αvβ3/αvβ5 in xenografted U87MG glioma and human colon cancer tissues; test: Tumor tissue staining: blocking and RGD-specificity experiments; details: 100 μM; for Staining of tumor tissues (RGD specificity): xenografted U87MG glioma and human colon cancer tissues, same conditions
Summary of the method: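 Sections were frozen, acetone-fixed U87MG xenograft slices (5 μm) or deparaffinized, rehydrated human colon cancer slides. They were blocked with 10% goat serum (30 min, 37 °C), then incubated with 100 μM test compound for 1 h at RT, with or without 10 mM c(RGDfK)2 as blocker. After three PBS washes and DAPI mounting, ≥15 random fields per section were scored. Fluorescent area was given as % of total, mean ± standard deviation.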

Row | Substance | Concentration range in which tissues were well stained [1] [µM] | Incubation time for positive staining of colon cancer tissues [2] [min] | Minimal concentration for positive staining of colon carcinoma ([3]; human colon carcinoma slices, 1 h incubation, tested at 1-50 μM) [µM] | Staining of gastric carcinoma tissue ([3]; human gastric carcinoma tissue, 1-50 μM) | Concentration needed to achieve adequate fluorescence staining ([3]; human squamous cell lung cancer tissues, 1 h incubation) [µM] | Incubation time to achieve maximal fluorescent intensity [4] [min] | Staining of xenografted U87MG glioma tissues in the absence of blocker ([5]; 1 h, room temperature) | Staining of tumor tissues (RGD specificity) [5]
1 | FITC-Glu[cyclo[Arg-Gly-Asp-D-Phe-Lys(SAA-PEG2-(1,2,3-triazole)-1-yl-4-methylamide)]]2 (bicyclic or more) [FITC-Galacto-RGD2] | 10 to 100 | ≤ 15 | ~5 | little staining | > 25 | ≤ 30 | successfully stained | positively stained
2 | FITC-PEG4-E[PEG4-c(RGDfK)]2 (bicyclic or more) [FITC-3P-RGD2] |  |  |  |  |  |  |  | positively stained
3 | FITC-E[c(RGDfK)]2 (bicyclic or more) [FITC-RGD2] |  |  |  |  |  |  |  | positively stained

Source: article PMC4240344 (Bioconjugate Chemistry, 2014)
